Active and inactive are the calls of the source. No cut-off for these calls is given here.
Tests used:
[1] = molecular target: Kappa-type opioid receptor (Homo sapiens, UniProt P41145); test: Displacement of [3H]U69593 from recombinant human KOR after 60 mins by scintillation counting analysis
[2] = molecular target: Cytochrome P450 2B6 (Homo sapiens, UniProt P20813); test: Induction of CYP2B6 in human HepaRG cells at 10 uM measured after 24 hrs by qRT-PCR analysis relative to phenobarbital; type: ADME, cell-based; details: hepatocytes
Procedure, shortened: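 Cryopreserved HepaRG cells were plated on collagen I in Williams' E medium with GlutaMAX. On day 4 they were treated with 10 μM compound in serum-free induction medium for 24 h at 37 °C; the vehicle was 1% DMSO. Positive controls were omeprazole 50 μM (CYP1A2), phenobarbital 1 mM (CYP2B6) and rifampicin 10 μM (CYP3A4). mRNA was read by TaqMan qPCR with GAPDH as reference, using ΔΔCt, and expressed as % of the positive control.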

[3] = molecular target: Alpha-2A adrenergic receptor (Homo sapiens, UniProt P08913); test: Displacement of [3H]RX 821002 from recombinant human alpha 2A adrenoceptor after 60 mins by scintillation counting analysis
[4] = molecular target: Endothelin-1 receptor (Homo sapiens, UniProt P25101); test: Displacement of [125I]endothelin-1 from recombinant human ETA receptor after 120 mins by scintillation counting analysis
[5] = molecular target: Androgen receptor (Homo sapiens, UniProt P10275); test: Displacement of [3H]methyltrienolone from recombinant human AR after 1440 mins by scintillation counting analysis
[6] = molecular target: 3',5'-cyclic-AMP phosphodiesterase 4D (Homo sapiens, UniProt Q08499); test: Activity at human recombinant PDE4D2 using [3H]cAMP as substrate measured after 20 mins by scintillation counting analysis
[7] = molecular target: Alpha-1A adrenergic receptor (Homo sapiens, UniProt P35348); test: Displacement of [3H]prazosin from recombinant human alpha 1A adrenoceptor after 60 mins by scintillation counting analysis
[8] = molecular target: GABA-A receptor; anion channel; test: Displacement of [3H]flunitrazepam from rat brain GABAA ion channel after 60 mins by scintillation counting analysis
[9] = molecular target: Delta-type opioid receptor (Homo sapiens, UniProt P41143); test: Displacement of [3H]DADLE from recombinant human DOR after 60 mins by scintillation counting analysis
[10] = molecular target: 5-hydroxytryptamine receptor 3A (Homo sapiens, UniProt P46098); test: Displacement of [3H]BRL43694 from recombinant human 5HT3 receptor after 120 mins by scintillation counting analysis
[11] = molecular target: 5-hydroxytryptamine receptor 1A (Homo sapiens, UniProt P08908); test: Displacement of [3H]8-OH-DPAT from recombinant human 5HT1A after 60 mins by scintillation counting analysis
[12] = test system: Mus musculus; test: Anti-hepatosteatosis activity in ethanol-induced C57BL/6 mouse model of hepatic steatosis assessed as reduction in liver weight at 0.3 mg/kg, po administered once daily via gavage for last 2 weeks of study measured post-last dose; type: functional, organism-based
Procedure, shortened: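 Female C57BL/6J mice (9 weeks old, 19–21 g) were kept on Lieber–DeCarli liquid diet, with ethanol raised from 1 to 5% (v/v) over 15 d and then held for 4 weeks, pair-fed. Dosing was 0.03, 0.1 or 0.3 mg/kg by oral gavage once daily for the last 2 weeks, in 0.5% Na-CMC/1% NMP/0.3% Tween 80. Read-outs were Oil Red O on 10 μm liver sections imaged at 10× and liver weight normalized to brain weight. n = 6–10 per group; t test versus ethanol + vehicle.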

[13] = molecular target: Prostaglandin G/H synthase 1 (Homo sapiens, UniProt P23219); test: Activity at human recombinant COX1 using arachidonic acid as substrate measured after 3 mins by ADHP reagent based fluorescence assay
[14] = molecular target: Mu-type opioid receptor (Homo sapiens, UniProt P35372); test: Displacement of [3H]DAMGO from recombinant human MOR after 120 mins by scintillation counting analysis
[15] = molecular target: Neuronal acetylcholine receptor; alpha4/beta2 (Homo sapiens, UniProt P17787+P43681); test: Displacement of [3H]cytisine from recombinant human alpha4beta2 nAChR after 120 mins by scintillation counting analysis; type: protein-complex assay
[16] = molecular target: Beta-1 adrenergic receptor (Homo sapiens, UniProt P08588); test: Displacement of [3H](-)CGP12177 from recombinant human beta1 adrenergic receptor after 60 mins by scintillation counting analysis
[17] = molecular target: Sodium-dependent serotonin transporter (Homo sapiens, UniProt P31645); test: Displacement of [3H]imipramine from recombinant human serotonin transporter after 120 mins by scintillation counting analysis
[18] = molecular target: Tyrosine-protein kinase Lck (Homo sapiens, UniProt P06239); test: Activity at recombinant human LCK using Ulight-Poly GAT[EAY(1:1:1)]n as substrate measured after 10 mins by LANCE assay
[19] = molecular target: Glutamate NMDA receptor; test: Displacement of [3H]CGP 39653 from rat brain NMDA receptor after 60 mins by scintillation counting analysis
[20] = molecular target: Muscarinic acetylcholine receptor M3 (Homo sapiens, UniProt P20309); test: Displacement of [3H]4-DAMP from recombinant human M3 receptor after 60 mins by scintillation counting analysis
[21] = molecular target: Amine oxidase [flavin-containing] A (Rattus norvegicus, UniProt P21396); test: Displacement of [3H]Ro41-1049 from rat brain MAOA after 60 mins by scintillation counting analysis
[22] = molecular target: Vasopressin V1a receptor (Homo sapiens, UniProt P37288); test: Displacement of [3H]AVP from recombinant human V1A receptor after 60 mins by scintillation counting analysis
[23] = molecular target: D(1A) dopamine receptor (Homo sapiens, UniProt P21728); test: Displacement of [3H]SCH23390 from recombinant human D1 receptor after 60 mins by scintillation counting analysis

Neuronal acetylcholine receptor; alpha4/beta2, sequence (P17787 whole entry): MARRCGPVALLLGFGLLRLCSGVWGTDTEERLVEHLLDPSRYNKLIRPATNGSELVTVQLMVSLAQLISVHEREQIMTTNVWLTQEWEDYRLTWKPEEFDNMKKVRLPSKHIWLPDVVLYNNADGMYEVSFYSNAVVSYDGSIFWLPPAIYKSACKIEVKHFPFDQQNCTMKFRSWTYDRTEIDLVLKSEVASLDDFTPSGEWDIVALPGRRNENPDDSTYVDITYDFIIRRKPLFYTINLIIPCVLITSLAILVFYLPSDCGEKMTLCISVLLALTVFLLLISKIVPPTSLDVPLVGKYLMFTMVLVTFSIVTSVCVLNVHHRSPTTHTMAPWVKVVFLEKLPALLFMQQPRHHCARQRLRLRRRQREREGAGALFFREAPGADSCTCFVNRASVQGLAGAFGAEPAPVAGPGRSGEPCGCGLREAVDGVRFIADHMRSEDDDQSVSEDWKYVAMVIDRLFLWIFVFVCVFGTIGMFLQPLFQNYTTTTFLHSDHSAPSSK
Neuronal acetylcholine receptor; alpha4/beta2, sequence (P43681 whole entry): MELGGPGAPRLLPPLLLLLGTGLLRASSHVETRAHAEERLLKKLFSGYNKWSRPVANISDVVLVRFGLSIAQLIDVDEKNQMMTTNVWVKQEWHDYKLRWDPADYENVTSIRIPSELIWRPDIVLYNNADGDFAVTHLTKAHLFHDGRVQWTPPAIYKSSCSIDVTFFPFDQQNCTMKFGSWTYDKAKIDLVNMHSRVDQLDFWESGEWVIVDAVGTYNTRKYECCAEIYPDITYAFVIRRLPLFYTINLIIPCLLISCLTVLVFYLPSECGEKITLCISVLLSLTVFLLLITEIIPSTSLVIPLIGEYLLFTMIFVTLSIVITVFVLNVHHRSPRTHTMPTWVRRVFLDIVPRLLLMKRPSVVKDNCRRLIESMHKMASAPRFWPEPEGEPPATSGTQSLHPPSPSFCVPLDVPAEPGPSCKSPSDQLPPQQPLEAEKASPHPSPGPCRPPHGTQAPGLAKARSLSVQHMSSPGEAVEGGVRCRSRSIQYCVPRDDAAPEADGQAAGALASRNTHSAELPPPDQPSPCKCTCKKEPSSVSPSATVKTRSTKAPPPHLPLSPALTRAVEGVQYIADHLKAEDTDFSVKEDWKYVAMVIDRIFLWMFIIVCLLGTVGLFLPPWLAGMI
Vasopressin V1a receptor, sequence (P37288 whole entry): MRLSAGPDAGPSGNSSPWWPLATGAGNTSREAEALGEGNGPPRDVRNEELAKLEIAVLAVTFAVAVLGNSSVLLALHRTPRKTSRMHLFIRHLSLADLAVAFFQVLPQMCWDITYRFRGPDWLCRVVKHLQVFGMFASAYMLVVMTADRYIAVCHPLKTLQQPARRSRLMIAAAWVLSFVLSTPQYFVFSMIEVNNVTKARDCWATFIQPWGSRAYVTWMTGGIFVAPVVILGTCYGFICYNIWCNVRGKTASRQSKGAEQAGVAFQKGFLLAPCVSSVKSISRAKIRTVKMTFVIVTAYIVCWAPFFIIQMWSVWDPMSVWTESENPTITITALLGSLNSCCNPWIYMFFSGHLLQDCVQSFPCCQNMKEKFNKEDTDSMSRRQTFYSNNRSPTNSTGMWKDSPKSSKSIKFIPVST
Delta-type opioid receptor, sequence (P41143 whole entry): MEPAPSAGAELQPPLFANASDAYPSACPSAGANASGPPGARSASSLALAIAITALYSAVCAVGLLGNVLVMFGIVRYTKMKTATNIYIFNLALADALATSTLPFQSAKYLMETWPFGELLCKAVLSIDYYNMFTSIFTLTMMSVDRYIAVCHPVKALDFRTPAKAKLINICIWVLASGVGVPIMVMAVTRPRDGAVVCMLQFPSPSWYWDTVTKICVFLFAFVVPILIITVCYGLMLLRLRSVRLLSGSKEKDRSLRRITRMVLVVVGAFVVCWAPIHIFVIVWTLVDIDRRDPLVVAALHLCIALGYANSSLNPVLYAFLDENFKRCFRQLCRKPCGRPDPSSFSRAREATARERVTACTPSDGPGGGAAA
Alpha-1A adrenergic receptor, sequence (P35348 whole entry): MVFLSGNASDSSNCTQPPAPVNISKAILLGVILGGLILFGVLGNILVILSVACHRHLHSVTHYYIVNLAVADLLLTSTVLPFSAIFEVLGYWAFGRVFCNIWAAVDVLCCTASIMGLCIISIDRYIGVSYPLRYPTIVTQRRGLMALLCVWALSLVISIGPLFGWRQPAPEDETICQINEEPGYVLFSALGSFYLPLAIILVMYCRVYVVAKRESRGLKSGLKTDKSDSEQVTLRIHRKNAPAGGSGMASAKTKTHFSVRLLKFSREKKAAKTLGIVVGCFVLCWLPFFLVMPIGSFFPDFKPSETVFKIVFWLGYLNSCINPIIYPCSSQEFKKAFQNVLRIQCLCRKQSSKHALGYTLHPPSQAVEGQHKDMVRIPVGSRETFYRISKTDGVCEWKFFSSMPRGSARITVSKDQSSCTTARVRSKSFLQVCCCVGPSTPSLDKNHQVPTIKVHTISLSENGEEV
Endothelin-1 receptor, sequence (P25101 whole entry): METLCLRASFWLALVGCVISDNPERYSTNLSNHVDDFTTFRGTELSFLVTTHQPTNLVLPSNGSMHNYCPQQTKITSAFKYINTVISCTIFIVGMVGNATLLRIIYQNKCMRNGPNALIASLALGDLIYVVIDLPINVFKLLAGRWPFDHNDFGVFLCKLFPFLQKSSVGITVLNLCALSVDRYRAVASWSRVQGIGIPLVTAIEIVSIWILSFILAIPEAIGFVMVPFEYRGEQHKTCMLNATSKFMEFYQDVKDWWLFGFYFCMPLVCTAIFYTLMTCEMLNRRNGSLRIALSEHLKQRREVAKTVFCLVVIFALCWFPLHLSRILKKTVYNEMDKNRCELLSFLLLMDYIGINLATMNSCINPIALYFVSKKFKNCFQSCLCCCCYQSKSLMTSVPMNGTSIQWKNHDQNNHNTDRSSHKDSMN
Beta-1 adrenergic receptor, sequence (P08588 whole entry): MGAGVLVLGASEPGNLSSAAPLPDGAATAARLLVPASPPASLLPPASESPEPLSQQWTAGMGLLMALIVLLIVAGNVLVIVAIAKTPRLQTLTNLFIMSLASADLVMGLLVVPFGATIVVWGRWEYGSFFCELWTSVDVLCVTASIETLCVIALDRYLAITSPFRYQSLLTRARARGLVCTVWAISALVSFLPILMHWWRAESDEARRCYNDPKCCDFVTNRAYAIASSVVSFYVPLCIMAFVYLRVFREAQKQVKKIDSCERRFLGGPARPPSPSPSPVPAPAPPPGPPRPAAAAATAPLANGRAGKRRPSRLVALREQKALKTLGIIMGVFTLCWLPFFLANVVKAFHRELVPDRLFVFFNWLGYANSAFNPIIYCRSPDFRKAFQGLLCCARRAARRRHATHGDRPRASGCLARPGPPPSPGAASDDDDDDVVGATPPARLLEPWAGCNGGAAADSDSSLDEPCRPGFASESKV
3',5'-cyclic-AMP phosphodiesterase 4D, sequence (Q08499 whole entry): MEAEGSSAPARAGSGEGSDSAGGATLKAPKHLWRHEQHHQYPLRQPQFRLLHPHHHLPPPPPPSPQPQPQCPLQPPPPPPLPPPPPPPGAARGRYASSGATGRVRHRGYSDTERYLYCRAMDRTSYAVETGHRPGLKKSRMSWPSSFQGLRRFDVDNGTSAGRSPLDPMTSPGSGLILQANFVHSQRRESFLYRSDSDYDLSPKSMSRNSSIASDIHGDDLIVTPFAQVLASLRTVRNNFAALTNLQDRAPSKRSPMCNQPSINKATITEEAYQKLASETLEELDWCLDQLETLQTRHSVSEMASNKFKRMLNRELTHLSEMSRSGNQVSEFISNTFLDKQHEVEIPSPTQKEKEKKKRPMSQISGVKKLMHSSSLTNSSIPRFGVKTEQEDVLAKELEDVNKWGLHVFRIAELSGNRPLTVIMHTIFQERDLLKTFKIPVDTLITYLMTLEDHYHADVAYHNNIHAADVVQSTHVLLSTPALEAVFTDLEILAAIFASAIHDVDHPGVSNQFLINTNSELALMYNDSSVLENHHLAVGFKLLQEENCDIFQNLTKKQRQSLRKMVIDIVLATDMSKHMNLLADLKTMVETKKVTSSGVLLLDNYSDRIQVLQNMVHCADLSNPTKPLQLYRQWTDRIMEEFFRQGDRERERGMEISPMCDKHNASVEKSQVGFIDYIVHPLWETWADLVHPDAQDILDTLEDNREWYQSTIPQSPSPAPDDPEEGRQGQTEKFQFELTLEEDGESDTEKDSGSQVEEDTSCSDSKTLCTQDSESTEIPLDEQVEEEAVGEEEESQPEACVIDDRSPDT
5-hydroxytryptamine receptor 3A, sequence (P46098 whole entry): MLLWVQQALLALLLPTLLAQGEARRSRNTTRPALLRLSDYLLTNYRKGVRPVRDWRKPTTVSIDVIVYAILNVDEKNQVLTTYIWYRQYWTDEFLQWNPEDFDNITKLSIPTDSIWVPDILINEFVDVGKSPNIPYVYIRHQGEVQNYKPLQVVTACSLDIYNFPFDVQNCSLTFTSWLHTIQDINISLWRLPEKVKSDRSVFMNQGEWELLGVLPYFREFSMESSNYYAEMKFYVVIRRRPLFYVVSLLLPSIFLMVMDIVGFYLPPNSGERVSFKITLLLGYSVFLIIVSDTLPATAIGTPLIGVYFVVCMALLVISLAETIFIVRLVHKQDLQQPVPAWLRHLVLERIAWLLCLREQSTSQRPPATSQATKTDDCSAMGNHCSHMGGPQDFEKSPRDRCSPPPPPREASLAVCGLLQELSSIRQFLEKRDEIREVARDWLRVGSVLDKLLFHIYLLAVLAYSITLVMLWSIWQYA
Mu-type opioid receptor, sequence (P35372 whole entry): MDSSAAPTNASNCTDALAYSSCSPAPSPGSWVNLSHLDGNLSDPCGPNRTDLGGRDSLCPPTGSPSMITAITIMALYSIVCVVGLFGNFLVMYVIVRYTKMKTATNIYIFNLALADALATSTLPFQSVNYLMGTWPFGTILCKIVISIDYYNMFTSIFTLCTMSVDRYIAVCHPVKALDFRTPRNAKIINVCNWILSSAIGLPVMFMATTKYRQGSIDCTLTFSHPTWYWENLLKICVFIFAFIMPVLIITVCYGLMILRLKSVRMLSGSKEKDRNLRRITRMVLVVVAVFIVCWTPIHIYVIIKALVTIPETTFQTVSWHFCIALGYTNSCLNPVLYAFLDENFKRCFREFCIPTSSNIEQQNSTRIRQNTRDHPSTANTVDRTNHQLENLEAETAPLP

In the case of O=C(Nc1ccc(OC(F)F)nc1)NC1CCN(c2ncnc3c2nc(-c2ccccc2Cl)n3-c2ccc(Cl)cc2)CC1, the EC50 [1] is reported as > 10 µM, the IC50 [1] is reported as > 10 µM and the Activity [2] is reported as < 10%. For the same compound, the EC50 [3] was > 10 µM, the IC50 [3] was > 10 µM and the EC50 [4] was > 10 µM. The IC50 [4] was > 10 µM, the EC50 [5] was > 10 µM and the IC50 [5] was > 10 µM. For the same compound, the EC50 [6] was > 10 µM, the IC50 [6] was > 10 µM and the EC50 [7] was > 10 µM. The IC50 [7] was > 10 µM, the EC50 [8] was > 10 µM and the IC50 [8] was > 10 µM. For the same compound, the EC50 [9] was > 10 µM, the IC50 [9] was > 10 µM and the EC50 [10] was > 10 µM. The IC50 [10] was > 10 µM, the EC50 [11] was > 10 µM and the IC50 [11] was > 10 µM. The Activity [12] was “Active”, the EC50 [13] was > 10 µM and the IC50 [13] was > 10 µM. The EC50 [14] was > 10 µM, the IC50 [14] was > 10 µM and the EC50 [15] was > 10 µM. For the same compound, the IC50 [15] was > 10 µM, the EC50 [16] was > 10 µM and the IC50 [16] was > 10 µM. For the same compound, the EC50 [17] was > 10 µM, the IC50 [17] was > 10 µM and the EC50 [18] was > 10 µM. For the same compound, the IC50 [18] was > 10 µM, the EC50 [19] was > 10 µM and the IC50 [19] was > 10 µM. The EC50 [20] was > 10 µM, the IC50 [20] was > 10 µM and the EC50 [21] was > 10 µM. For the same compound, the IC50 [21] was > 10 µM, the EC50 [22] was > 10 µM and the IC50 [22] was > 10 µM. For the same compound, the EC50 [23] was > 10 µM and the IC50 [23] was > 10 µM.
